Results taken from ChEMBL document CHEMBL3085704, “Methyl-thiazoles: a novel mode of inhibition with the potential to develop novel inhibitors targeting InhA in Mycobacterium tuberculosis” (J Med Chem, 2013).
Converted amounts (≈) assume the structure as drawn.

Key:
[1] = target: T1, Enoyl-[acyl-carrier-protein] reductase [NADH] (Mycobacterium tuberculosis, UniProt P9WGR1); experiment: Inhibition of wild type Mycobacterium tuberculosis inhA
T1 sequence (P9WGR1 whole entry): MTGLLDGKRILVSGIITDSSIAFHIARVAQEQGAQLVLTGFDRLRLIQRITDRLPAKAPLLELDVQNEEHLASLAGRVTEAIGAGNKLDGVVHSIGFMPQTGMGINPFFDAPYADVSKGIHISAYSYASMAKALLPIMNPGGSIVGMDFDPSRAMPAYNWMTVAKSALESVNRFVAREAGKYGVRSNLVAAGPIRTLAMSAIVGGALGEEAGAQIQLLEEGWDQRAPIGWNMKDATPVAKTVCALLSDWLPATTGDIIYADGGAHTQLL

[2] = target: T1, Enoyl-[acyl-carrier-protein] reductase [NADH]; experiment: Inhibition of Mycobacterium tuberculosis full length inhA expressed in Escherichia coli BL21 preincubated for 15 mins by fluorescence based assay in presence of NADH
[3] = tested on: Mycobacterium tuberculosis; experiment: Antimycobacterial activity against Mycobacterium tuberculosis H37Rv ATCC 27294 assessed as parasite growth inhibition after 7 days by Alamar Blue assay; assay type: functional; details: H37Rv ATCC 27294, 168 h
[4] = Aqueous solubility of the compound; assay type: physicochemical; details: buffer
[5] = Fraction unbound in plasma (unknown origin); assay type: ADME, cell-free
[6] = Cytotoxicity against human A549 cells assessed as growth inhibition after 7 days by Alamar Blue assay; assay type: cell-based; details: read-out: MIC
[7] = target: T2, Enoyl-[acyl-carrier-protein] reductase [NADH] (Mycobacterium tuberculosis) (UniProt P9WGR1); details: 50 uM
T2 sequence (whole entry): T1 sequence (P9WGR1 whole entry)

[8] = target: T1, Enoyl-[acyl-carrier-protein] reductase [NADH]; experiment: Binding affinity to Mycobacterium tuberculosis NADH-bound form full length inhA (1 to 255) by isothermal titration calorimetry assay
How it was run: (§1)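 InhA titrated with compound by isothermal titration calorimetry, either as apo enzyme or pre-bound to NADH or NAD+ cofactor. No enoyl-ACP substrate was present. ITC data were used mainly to derive Kd and binding stoichiometry.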

[9] = target: T1, Enoyl-[acyl-carrier-protein] reductase [NADH]; experiment: Binding affinity to Mycobacterium tuberculosis NADH-bound form of full length inhA (1 to 255) by SPR assay
[10] = target: T2, Enoyl-[acyl-carrier-protein] reductase [NADH] (Mycobacterium tuberculosis)
[11] = target: T2, Enoyl-[acyl-carrier-protein] reductase [NADH] (Mycobacterium tuberculosis); remark: listed apart in the source
[12] = target: T2, Enoyl-[acyl-carrier-protein] reductase [NADH] (Mycobacterium tuberculosis); details: 50 uM; remark: listed apart in the source
Cytochrome P450 3A4 = Cytochrome P450 3A4 (Homo sapiens, UniProt P08684); experiment: Inhibition of CYP3A4 (unknown origin); assay type: ADME
[13] = target: T1, Enoyl-[acyl-carrier-protein] reductase [NADH]; experiment: Binding affinity to Mycobacterium tuberculosis NAD+-bound form of full length inhA (1 to 255) by isothermal titration calorimetry assay; how it was run: as §1
[14] = target: T2, Enoyl-[acyl-carrier-protein] reductase [NADH] (Mycobacterium tuberculosis); remark: listed apart in the source
Homo sapiens = organism: Homo sapiens; experiment: Inhibition of angiotensin receptor (unknown origin) at 30 uM
[15] = target: T3, Adenosine receptor A3 (Homo sapiens) (UniProt P0DMS8); experiment: Inhibition of adenosine A3 receptor (unknown origin) at 30 uM
T3 sequence (whole entry): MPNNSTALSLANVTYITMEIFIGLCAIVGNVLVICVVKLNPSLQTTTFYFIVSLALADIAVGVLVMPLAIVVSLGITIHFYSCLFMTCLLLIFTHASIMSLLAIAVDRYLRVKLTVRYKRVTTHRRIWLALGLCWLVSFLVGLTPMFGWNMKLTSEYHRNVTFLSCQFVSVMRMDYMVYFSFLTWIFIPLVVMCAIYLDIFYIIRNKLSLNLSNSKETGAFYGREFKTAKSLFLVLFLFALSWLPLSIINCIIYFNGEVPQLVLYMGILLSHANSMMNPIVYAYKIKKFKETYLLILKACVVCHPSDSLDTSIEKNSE

[16] = target: T4, Adenosine receptor A1 (Homo sapiens) (UniProt P30542); experiment: Inhibition of adenosine A1 receptor (unknown origin) at 30 uM
T4 sequence (whole entry): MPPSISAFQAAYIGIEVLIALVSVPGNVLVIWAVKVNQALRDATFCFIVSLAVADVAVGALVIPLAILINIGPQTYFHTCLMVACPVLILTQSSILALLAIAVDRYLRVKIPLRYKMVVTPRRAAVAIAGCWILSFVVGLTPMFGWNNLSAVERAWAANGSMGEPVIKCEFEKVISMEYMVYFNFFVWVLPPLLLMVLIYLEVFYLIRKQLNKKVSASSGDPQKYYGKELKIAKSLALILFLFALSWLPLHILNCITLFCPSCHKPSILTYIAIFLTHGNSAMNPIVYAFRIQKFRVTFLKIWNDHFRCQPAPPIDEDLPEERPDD

Adenosine receptor A1 = target: T5, Adenosine receptor A1 (Homo sapiens, UniProt P30542); experiment: Inhibition of adenosine A1 receptor (unknown origin)
T5 sequence (P30542 whole entry): T4 sequence (whole entry)

Phosphodiesterase 4 = Phosphodiesterase 4 (Homo sapiens, UniProt P27815+Q08499+Q07343+Q08493); experiment: Inhibition of PDE4 (unknown origin); assay type: protein assay
[17] = target: 5-hydroxytryptamine receptor 2B (Homo sapiens, UniProt P41595); experiment: Inhibition of 5HT2B receptor (unknown origin)
[18] = tested on: Mycobacterium tuberculosis; experiment: Antitubercular activity against Mycobacterium tuberculosis; assay type: functional

Cytochrome P450 3A4, sequence (P08684 whole entry): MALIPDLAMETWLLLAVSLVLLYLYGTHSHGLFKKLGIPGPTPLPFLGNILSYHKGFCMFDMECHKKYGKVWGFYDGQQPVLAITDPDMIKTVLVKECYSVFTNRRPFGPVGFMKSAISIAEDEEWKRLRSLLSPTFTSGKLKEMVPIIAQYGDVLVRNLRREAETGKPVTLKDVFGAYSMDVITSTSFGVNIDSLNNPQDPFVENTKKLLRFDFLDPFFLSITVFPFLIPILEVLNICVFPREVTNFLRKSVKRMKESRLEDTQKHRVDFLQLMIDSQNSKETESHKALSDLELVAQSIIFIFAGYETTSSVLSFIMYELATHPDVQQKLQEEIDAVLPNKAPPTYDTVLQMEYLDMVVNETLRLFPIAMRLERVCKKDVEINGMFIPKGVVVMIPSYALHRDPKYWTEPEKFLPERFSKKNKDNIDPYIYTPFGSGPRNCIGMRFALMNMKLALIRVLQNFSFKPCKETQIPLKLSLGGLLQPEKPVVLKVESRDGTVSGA
5-hydroxytryptamine receptor 2B, sequence (P41595 whole entry): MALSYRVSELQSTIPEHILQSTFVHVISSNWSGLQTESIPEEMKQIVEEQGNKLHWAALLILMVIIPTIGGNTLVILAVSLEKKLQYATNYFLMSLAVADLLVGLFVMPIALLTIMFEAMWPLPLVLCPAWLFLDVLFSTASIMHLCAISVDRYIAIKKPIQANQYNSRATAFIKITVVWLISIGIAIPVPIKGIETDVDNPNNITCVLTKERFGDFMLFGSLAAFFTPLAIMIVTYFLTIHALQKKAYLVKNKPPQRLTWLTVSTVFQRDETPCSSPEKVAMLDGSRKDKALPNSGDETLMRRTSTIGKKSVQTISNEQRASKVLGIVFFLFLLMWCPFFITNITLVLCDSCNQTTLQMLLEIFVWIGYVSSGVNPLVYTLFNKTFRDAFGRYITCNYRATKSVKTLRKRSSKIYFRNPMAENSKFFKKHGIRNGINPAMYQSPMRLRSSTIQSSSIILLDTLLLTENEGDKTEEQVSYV

`CCCCCCc1ccc(Oc2ccccc2C)c(O)c1` showed an IC50 [1] of 22 nM.
With `O=C1CC(c2nc3ccccc3n2Cc2ccccc2)CN1C1CCCCC1` (configuration not stated) the IC50 [2] was 1000 nM and the MIC [3] was greater than 64 µM.
With `COC(=O)c1cnc2ccc(C#N)cc2c1NCCCc1ccccc1` the IC50 [2] was 20 nM and the MIC [3] was greater than 64 µM.
For `Cc1csc([C@](C)(O)c2nnc(Nc3ccn(Cc4c(F)cccc4F)n3)s2)n1`, the solubility [4] was 208 µM (≈ 90.4 µg/mL), the fraction unbound [5] was 0.034 and the MCC at 168 h [6] was 78 µM. The ΔTm [7] was 69.3 °C, the IC50 [2] was 3 nM and the Kd [8] was 13.7 nM. It also gave a Kd [9] of 11.5 nM, a Tm [10] of 56.5 °C and a Tm [11] of 55.2 °C. For the same compound, the ΔTm [12] was 55 °C, the IC50 (Cytochrome P450 3A4) was 1900 nM and the MIC [3] was 0.19 µM. For the same compound, the Kd [13] was 9300 nM and the Tm [14] was 54.2 °C.
`Cc1csc(C(C)(O)c2nnc(Nc3cc(C4CC4)n(Cc4c(F)cccc4F)n3)s2)n1` (racemic) showed an IC50 [2] of 970 nM and an MIC [3] greater than 12.5 µM.
For `Cc1csc(C(C)(O)c2nnc(NCC3CN(Cc4c(F)cccc4F)C(=O)O3)s2)n1` (racemic), the IC50 [2] was 400 nM and the MIC [3] was greater than 100 µM.
`Cc1csc(C(C)(O)c2nnc(NC(=O)c3ccn(Cc4c(F)cccc4F)n3)s2)n1` (racemic) gave an IC50 [2] of 34000 nM and an MIC [3] greater than 100 µM.
`Cc1csc(C(C)(O)c2nnc(Nc3ccn(Cc4c(F)cccc4F)n3)s2)n1` (racemic) showed an IC50 [2] of 4 nM and an MIC [3] of 0.5 µM.
Compound `Cc1csc(C(C)(O)c2nnc(Nc3cnn(Cc4c(F)cccc4F)c3)s2)n1` (racemic) has an IC50 [2] of 234 nM and an MIC [3] of 7.5 µM.
`Cc1csc(C(C)(O)c2nnc(Nc3ncn(Cc4c(F)cccc4F)n3)s2)n1` (racemic) showed a solubility [4] of 69 µM (≈ 30 µg/mL), a fraction unbound [5] of 0.143 and an MCC at 168 h [6] greater than 100 µM. The IC50 [2] was 30 nM, the inhibition (Homo sapiens) was 69% and the inhibition [15] was 70%. The IC50 (Cytochrome P450 3A4) was 48000 nM, the MIC [3] was 0.391 µM and the inhibition [16] was 63%.
For `Cc1csc(C(C)(O)c2nnc(NC(=O)Cc3c(F)cccc3F)s2)n1` (racemic), the IC50 (Adenosine receptor A1) was 21000 nM, the solubility [4] was 26 µM (≈ 10.3 µg/mL) and the fraction unbound [5] was 0.019. For the same compound, the MCC at 168 h [6] was greater than 100 µM, the IC50 (Phosphodiesterase 4) was 23000 nM and the IC50 [2] was 200 nM. For the same compound, the IC50 (Cytochrome P450 3A4) was greater than 50000 nM, the MIC [3] was 3.75 µM and the IC50 [17] was 64000 nM.
In the case of `Cc1csc(C(C)(O)c2nnc(Nc3cccc(Cc4c(F)cccc4F)n3)s2)n1` (racemic), the IC50 [2] is reported as less than 2 nM and the MIC [3] is reported as 3.13 µM.
`Cc1csc(C(C)(O)c2nnc(Nc3nccc(Cc4c(F)cccc4F)n3)s2)n1` (racemic) gave an IC50 [2] of less than 2 nM and an MIC [3] of 12.5 µM.
For `NNC(=O)c1ccncc1` [ISONIAZID], the MIC [18] was 0.05 µM (≈ 0.00686 µg/mL) and the MIC [3] was 0.03 µg/mL.
With `COc1c(N2C[C@@H]3CCCN[C@@H]3C2)c(F)cc2c(=O)c(C(=O)O)cn(C3CC3)c12` [MOXIFLOXACIN] the MIC [3] was 0.12 µg/mL.
Compound `CC/C(C)=C1\OC(=O)[C@H](C)[C@H](O)[C@H](Cc2cccnc2)NC(=O)[C@@H](NC(=O)c2ncccc2O)[C@@H](C)OC1=O` [PYRIDOMYCIN] has an MIC [18] of 0.57 µM (≈ 0.308 µg/mL).
With `CO[C@H]1/C=C/O[C@@]2(C)Oc3c(C)c(O)c4c(O)c(c(/C=N/N5CCN(C)CC5)c(O)c4c3C2=O)NC(=O)/C(C)=C\C=C\[C@H](C)[C@H](O)[C@@H](C)[C@@H](O)[C@@H](C)[C@H](OC(C)=O)[C@@H]1C` [RIFAMPIN] the MIC [3] was 0.007 µg/mL.
Work on `Oc1cc(Cl)ccc1Oc1ccc(Cl)cc1Cl` [TRICLOSAN] yielded an MIC [18] of 64 µM (≈ 18.5 µg/mL).
